APP 5'UTR act: activators of APP 5'UTR luciferase reporter, primary screen, SH-SY5Y cells | SH-SY5Y APP 5'UTR luciferase reporter, luminescence; zero percent = DMSO vehicle wells | activation, % at 2 µM | hit rate 1% among 190,000;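 active means activation above a set limit, based on mean plus 3 SD of controls, cut at about 140% in these data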
STAT1 blocker: STAT1 signaling inhibitors, primary screen, cell-based, HTS, luciferase reporter; hit rate 0.35% among 200,000; NIH 3T3 STAT1-luciferase reporter, IFN-gamma, luminescence; AID 920, 2007; inhibition, % at 5.5 µM;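 active means inhibition above a set limit, the mean inhibition across all tested compounds plus 3 SD, cut at about 34% in these data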;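 further: 0% = IFN-gamma with DMSO and 100% = IFN-gamma with 300 µM nifuroxazide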
STAT3 activator: IL-6 driven STAT3 reporter potentiators, primary screen, U3A cells, luciferase, luminescence, MLSCN library | activation (% of control), % at 5.6 µM | hit rate 0.91% among 190,000 | IL-6 STAT3-luciferase reporter; 100% = signal with IL-6 EC80 alone;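 active means activation above the screen-wide mean of compound activation plus 3 SD, cut at about 130% in these data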;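 further: 0% = background luminescence of wells with medium and substrate only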
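Assay system – human STAT1-deficient U3A cells with stable STAT3-luciferase reporter · Also added – IL-6 (33 ng/mL) · Schedule – compound 1 h, then IL-6 6 h at 37 °C · Technique – reporter luminescence signal · Evaluation – % activation versus median of IL-6-stimulated wells · Benchmarks – IL-6-only wells as 100% reference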
NF-kB neuron act: activators of NF-kB expression in neurons, primary screen, cell-based, HTS | human neuronal cells, NF-kB reporter expression; stronger effect = higher value | fold change at 12.5 µM | hit rate 1.6% among 190,000 | AID 1239, 2008; in the data active means fold change above about 3.3
STAT3 blocker: IL-6 driven STAT3 reporter inhibitors, primary screen, U3A cells, luciferase, luminescence, MLSCN library; inhibition, % at 5.5 µM; hit rate 0.89% among 190,000; IL-6 STAT3-luciferase reporter; host cell line lacks STAT1;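 active means inhibition above the mean inhibition across all screened compounds plus 3 SD, cut at about 44% in these data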;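 further: 0% = DMSO only wells and 100% = 100 µM nifuroxazide control wells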
STAT1 act: STAT1 signaling activators, primary screen, cell-based, HTS, luciferase reporter. NIH 3T3 STAT1-luciferase reporter, IFN-gamma, luminescence; 100% = IFN-gamma alone, no compound. activation (% of control), % at 5.5 µM. hit rate 2.6% among 200,000;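 active means activation above the screen-wide mean activation plus 3 SD, cut at about 130% in these data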;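 further: raw ratio to IFN-gamma control signal so 100% means no change and 0% no light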
* marks the source's active call; other numbers are inactive results; nt = not tested or not shown. Sampled rows, rich in hits. Any-hit rate of the full collection: about 4.9%.

SMILES	APP 5'UTR act	STAT1 blocker	STAT3 activator	NF-kB neuron act	STAT3 blocker	STAT1 act
NNC(=O)c1cc(-c2ccco2)[nH]n1	-18	-8	102	1.2	5	107
COc1cccc(NC(=O)COc2ccccc2C(N)=O)c1	87	-43	93	3.1	11	134*
COC(=O)c1c(NC(=S)Nc2ccccc2Cl)sc(C)c1C	1	2	94	1.2	18	98
Cc1cc(N)n(-c2cc(C)c3ccccc3n2)n1	137*	-13	102	4.5*	3	112
CCC(=O)N1CCN(c2nc3ccccc3s2)CC1	51	-32	92	1.8	11	129*
C=CCN(c1ccc(C(=O)NCCc2ccccc2)cc1)S(C)(=O)=O	29	-6	106	1.4	-1	105
CCn1ncc(C(=O)Nc2cccc(Cl)c2)c1C	86	-47	115	2.4	-17	144*
COc1cc2c(cc1OC)CC(=O)NC=C2	-18	2	94	0.97	17	97
CC(C)(C)c1ccc(OCC(O)CSc2ncn[nH]2)cc1 (configuration not stated)	16	-38	108	1.6	-10	134*
O=C(Nc1ccc(-c2noc(COc3ccccc3Cl)n2)cc1)c1ccco1	76	-34	87	1.9	18	132*
CCOC(=O)c1ccc(NC(=O)CN2CCN(Cc3ccccc3)CC2)cc1	8	2	105	1.3	-4	96
CCc1cccc(NC(=O)Nc2cccs2)c1	43	-36	103	1.7	1	133*
CC(=O)Nc1c(C(=O)O)[nH]c2ccccc12	9	-1	120	1.1	-20	101
CCC(c1nnnn1C(C)(C)C)N(Cc1cccs1)Cc1cc2cc(C)c(C)cc2n2nnnc12 (configuration not stated)	-11	6	125	nt	-28	95
COc1ccccc1Oc1ccc(NC(=O)c2ccccc2)cc1	8	-11	101	1.3	5	108
CCN(CC)c1ccc2cc(-c3nc4ccccc4n3C)c(=O)oc2c1	-87	-40	145*	4.1*	-44	136*
COc1ccc(-c2csc(Nc3ccc(S(N)(=O)=O)cc3)n2)cc1	nt	-5	75	0.84	30	104
O=c1c(-c2nc3ccccc3s2)cccn1Cc1ccc(Cl)c(Cl)c1	11	1	100	3.5*	6	99
c1csc(-c2cnc3ccccc3n2)c1	93	-29	103	2.6	1	129*
Cc1ccccc1OCC(=O)NCc1ccccc1	15	-6	96	1.5	16	105
COC(=O)CCc1sc(Nc2ccccc2)nc1-c1ccc(OC)cc1	44	-42	109	0.96	-13	138*
O=C(Nc1nc2ccccc2s1)c1cnccn1	55	-18	69	4*	36	116
COCCCNC(=O)Cn1cc(C(C)=O)c2ccccc21	-6	0	91	1.2	12	102
Cn1c(SCC(=O)N2CCCC2=O)nc2ccccc21	25	-2	112	1.1	-12	101
CCCCC1=NN(C(=O)c2ccco2)C(O)(C(F)(F)F)C1 (configuration not stated)	4	5	109	1.3	-4	93
SMILES	APP 5'UTR act	STAT1 blocker	STAT3 activator	NF-kB neuron act	STAT3 blocker	STAT1 act
COc1ccc(-c2noc(-c3ccccc3Cl)n2)cc1OC	125	-47	109	4.9*	-7	143*
O=C1NC2(CCCCC2)C(=O)N1/N=C/c1ccccc1Br	6	-32	107	2	1	131*
Cc1ccc(-c2cc(C(=O)N3CCCc4ccccc43)no2)cc1	41	-42	97	2.6	10	137*
O=C(N/N=C/c1ccccc1Cl)c1cccc(F)c1	70	-54	109	2.1	0	148*
Clc1cc(Br)ccc1OCCN1CCOCC1	9	-10	98	1.3	4	109
Cc1cc(N2CCN(C)CC2)n2cc(-c3ccc(F)cc3)nc2n1	-1	-3	96	1.3	15	103
CCC(C)(C)C1CCC(=NNC(=S)Nc2ccccc2)CC1 (configuration not stated)	152*	6	93	1.2	11	93
Cc1nc2ccccc2nc(C)c1=NOCc1cccc(Cl)c1	16	1	nt	0.96	nt	98
CC(=O)Nc1ccc2c(c1)ncn2-c1ccc(C)cc1	225*	-48	97	5.1*	5	146*
Cc1cccc(NC(=O)c2sc(C)nc2C)c1	33	-7	101	1.8	2	106
COc1ccc(OCCn2c(=O)sc3ccccc32)cc1	57	-42	98	1.8	9	137*
O=C(Nc1cnc2ccccc2c1)N1CCOCC1	14	-13	104	1.7	1	112
COc1ccc(OC)c(NC(=O)CN(C)CC(=O)Nc2ccccc2Br)c1	12	11	94	0.99	12	89
CCOc1ccc(NC(=O)Nc2ccc(Br)cn2)cc1	50	-51	86	1.9	26	145*
CC(C)NC(=O)NC(=O)CSc1ccccc1F	11	4	82	1.1	20	96
Cc1ccsc1/C=N/NC(=O)c1c[nH]c2ccccc12	70	-28	127	2.5	-22	126
Cc1occc1C(=O)Nc1ccc(Br)cc1F	26	-32	99	1.8	7	130*
Cc1[nH]c(=O)cc2ccccc12	3	4	92	1.1	12	96
O=C(CCCOc1ccccc1)N1CCN(c2ccccc2)CC1	24	-32	103	2	-2	131*
O=C(O)CCCCCn1c(SCc2cc(=O)n3ccccc3n2)nc2ccsc2c1=O	-15	-1	93	0.92	12	101
COc1cccc(C(=O)O/N=C(\N)c2ccc([N+](=O)[O-])cc2)c1OC	nt	-35	98	2.7	9	132*
